From ChEMBL document CHEMBL1155777, “Increased survival after gemfibrozil treatment of severe mouse influenza” (Antimicrob Agents Chemother, 2007)

Assays:
[1] = test system: H2N2 subtype; test: Antiviral activity against Influenza A virus (A/Japan/305/57(H2N2)) infected BALB/c mouse assessed as infection-induced weight loss at 60 mg/kg, ip administered once daily from day 4 to 10 post viral challenge measured on day 6 postinfection; assay type: functional, Influenza A virus (A/Japan/305/1957(H2N2)); conditions: route intraperitoneal
How it was run: (§1)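 Gemfibrozil in 100% propylene glycol, 10 µl/mouse i.p., once daily days 4–10 after virus exposure; vehicle-only controls on the same days. Mice weighed before infection, then daily days 4–12 inclusive; loss tracked against pre-infection weight.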

[2] = test system: H2N2 subtype; test: Antiviral activity against Influenza A virus (A/Japan/305/57(H2N2)) infected BALB/c mouse assessed as mouse survival at 60 mg/kg, ip administered once daily from day 4 to 10 post viral challenge; assay type: functional, Influenza A virus (A/Japan/305/1957(H2N2)); conditions: 96 h, route intraperitoneal
How it was run: (§2)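 Propylene glycol vehicle, 10 µl/mouse i.p., once daily days 4–10 post-infection; vehicle controls. Survival followed 30 days. 20/40/60 mg/kg in one experiment (n = 9–10 per group); 60 mg/kg also pooled from four experiments (vehicle n = 50, drug n = 46). Log rank test on survival time; Cox proportional hazards model for hazard ratios.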

[3] = test system: H2N2 subtype; test: Antiviral activity against Influenza A virus (A/Japan/305/57(H2N2)) infected BALB/c mouse assessed as infection-induced weight loss at 60 mg/kg, ip administered once daily from day 4 to 10 post viral challenge measured on day 10 postinfection; assay type: functional, Influenza A virus (A/Japan/305/1957(H2N2)); conditions: route intraperitoneal; how it was run: as §1
[4] = test system: H2N2 subtype; test: Antiviral activity against Influenza A virus (A/Japan/305/57(H2N2)) infected BALB/c mouse assessed as infection-induced weight loss at 20 mg/kg, ip administered once daily from day 4 to 10 post viral challenge measured on day 8 postinfection; assay type: functional, Influenza A virus (A/Japan/305/1957(H2N2)); conditions: route intraperitoneal; how it was run: as §1
[5] = test system: Mus musculus; test: Increase in survival of LPS-induced BALB/c mouse severe systemic infection model at 60 mg/kg, ip administered as single dose 1 hr before LPS challenge; assay type: functional; conditions: route intraperitoneal
How it was run: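 LPS (E. coli O111:B4) 30 mg/kg i.p.; single 60 mg/kg i.p. dose in propylene glycol given 1 h before LPS; vehicle-only controls. n = 20 per group, single experiment; survival followed 14 days; log rank test.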

[6] = test system: H2N2 subtype; test: Antiviral activity against Influenza A virus (A/Japan/305/57(H2N2)) infected BALB/c mouse assessed as infection-induced weight loss at 60 mg/kg, ip administered once daily from day 4 to 10 post viral challenge measured on day 8 postinfection; assay type: functional, Influenza A virus (A/Japan/305/1957(H2N2)); conditions: route intraperitoneal; how it was run: as §1
[7] = test system: H2N2 subtype; test: Antiviral activity against Influenza A virus (A/Japan/305/57(H2N2)) infected BALB/c mouse assessed as infection-induced weight loss at 40 mg/kg, ip administered once daily from day 4 to 10 post viral challenge measured on day 12 postinfection; assay type: functional, Influenza A virus (A/Japan/305/1957(H2N2)); conditions: route intraperitoneal; how it was run: as §1
[8] = test system: H2N2 subtype; test: Antiviral activity against Influenza A virus (A/Japan/305/57(H2N2)) infected BALB/c mouse assessed as infection-induced weight loss at 20 mg/kg, ip administered once daily from day 4 to 10 post viral challenge measured on day 12 postinfection; assay type: functional, Influenza A virus (A/Japan/305/1957(H2N2)); conditions: route intraperitoneal; how it was run: as §1
[9] = test system: H2N2 subtype; test: Antiviral activity against Influenza A virus (A/Japan/305/57(H2N2)) infected BALB/c mouse assessed as infection-induced weight loss at 20 mg/kg, ip administered once daily from day 4 to 10 post viral challenge measured on day 4 postinfection; assay type: functional, Influenza A virus (A/Japan/305/1957(H2N2)); conditions: route intraperitoneal; how it was run: as §1
[10] = test system: H2N2 subtype; test: Antiviral activity against Influenza A virus (A/Japan/305/57(H2N2)) infected BALB/c mouse assessed as infection-induced weight loss at 60 mg/kg, ip administered once daily from day 4 to 10 post viral challenge measured on day 12 postinfection; assay type: functional, Influenza A virus (A/Japan/305/1957(H2N2)); conditions: route intraperitoneal; how it was run: as §1
[11] = test system: H2N2 subtype; test: Antiviral activity against Influenza A virus (A/Japan/305/57(H2N2)) infected BALB/c mouse assessed as infection-induced weight loss at 40 mg/kg, ip administered once daily from day 4 to 10 post viral challenge measured on day 4 postinfection; assay type: functional, Influenza A virus (A/Japan/305/1957(H2N2)); conditions: route intraperitoneal; how it was run: as §1
[12] = test system: H2N2 subtype; test: Antiviral activity against Influenza A virus (A/Japan/305/57(H2N2)) infected BALB/c mouse assessed as infection-induced weight loss at 40 mg/kg, ip administered once daily from day 4 to 10 post viral challenge measured on day 6 postinfection; assay type: functional, Influenza A virus (A/Japan/305/1957(H2N2)); conditions: route intraperitoneal; how it was run: as §1
[13] = test system: H2N2 subtype; test: Antiviral activity against Influenza A virus (A/Japan/305/57(H2N2)) infected BALB/c mouse assessed as mouse survival at 40 mg/kg, ip administered once daily from day 4 to 10 post viral challenge; assay type: functional, Influenza A virus (A/Japan/305/1957(H2N2)); conditions: 96 h, route intraperitoneal; how it was run: as §2
[14] = test system: H2N2 subtype; test: Antiviral activity against Influenza A virus (A/Japan/305/57(H2N2)) infected BALB/c mouse assessed as mouse survival at 20 mg/kg, ip administered once daily from day 4 to 10 post viral challenge; assay type: functional, Influenza A virus (A/Japan/305/1957(H2N2)); conditions: 96 h, route intraperitoneal; how it was run: as §2
[15] = test system: H2N2 subtype; test: Antiviral activity against Influenza A virus (A/Japan/305/57(H2N2)) infected BALB/c mouse assessed as infection-induced weight loss at 40 mg/kg, ip administered once daily from day 4 to 10 post viral challenge measured on day 8 postinfection; assay type: functional, Influenza A virus (A/Japan/305/1957(H2N2)); conditions: route intraperitoneal; how it was run: as §1
[16] = test system: Mus musculus; test: Increase in survival of LPS-induced BALB/c mouse severe systemic infection model at 60 mg/kg, ip administered as single dose 2 hrs before LPS challenge; assay type: functional; conditions: route intraperitoneal
[17] = Toxicity in mouse assessed as lethal dose; assay type: organism-based; conditions: in vivo
[18] = test system: H2N2 subtype; test: Antiviral activity against Influenza A virus (A/Japan/305/57(H2N2)) infected BALB/c mouse assessed as infection-induced weight loss at 60 mg/kg, ip administered once daily from day 4 to 10 post viral challenge measured on day 4 postinfection; assay type: functional, Influenza A virus (A/Japan/305/1957(H2N2)); conditions: route intraperitoneal; how it was run: as §1
[19] = test system: H2N2 subtype; test: Antiviral activity against Influenza A virus (A/Japan/305/57(H2N2)) infected BALB/c mouse assessed as infection-induced weight loss at 20 mg/kg, ip administered once daily from day 4 to 10 post viral challenge measured on day 6 postinfection; assay type: functional, Influenza A virus (A/Japan/305/1957(H2N2)); conditions: route intraperitoneal; how it was run: as §1
[20] = test system: H2N2 subtype; test: Antiviral activity against Influenza A virus (A/Japan/305/57(H2N2)) infected BALB/c mouse assessed as infection-induced weight loss at 40 mg/kg, ip administered once daily from day 4 to 10 post viral challenge measured on day 10 postinfection; assay type: functional, Influenza A virus (A/Japan/305/1957(H2N2)); conditions: route intraperitoneal; how it was run: as §1
[21] = test system: H2N2 subtype; test: Antiviral activity against Influenza A virus (A/Japan/305/57(H2N2)) infected BALB/c mouse assessed as infection-induced weight loss at 20 mg/kg, ip administered once daily from day 4 to 10 post viral challenge measured on day 10 postinfection; assay type: functional, Influenza A virus (A/Japan/305/1957(H2N2)); conditions: route intraperitoneal; how it was run: as §1

Cc1ccc(C)c(OCCCC(C)(C)C(=O)O)c1 [GEMFIBROZIL]
Activity [1]: 77.1% | survival at 60 mg/kg [2]: 52% | Activity [3]: 78% | Activity [4]: 75.1% | survival at 60 mg/kg [5]: 25% | Activity [6]: 73.2% | Activity [7]: 77.1% | Activity [8]: 79% | Activity [9]: 87.9% | Activity [10]: 81.8% | Activity [11]: 87% | Activity [12]: 75.6% | survival at 40 mg/kg [13]: 44% | survival at 20 mg/kg [14]: 30% | Activity [15]: 72.2% | survival at 60 mg/kg [16]: 10% | LD50 [17]: 3160 mg/kg | Activity [18]: 86.5% | Activity [19]: 77.5% | Activity [20]: 73.4% | Activity [21]: 75.2%
